According to ChEMBL document CHEMBL4828740, “Discovery of Quinoxaline-Based P1-P3 Macrocyclic NS3/4A Protease Inhibitors with Potent Activity against Drug-Resistant Hepatitis C Virus Variants” (J Med Chem, 2021):

Legend:
Hepatitis C virus [1] = assay: Antiviral activity against HCV genotype 1b infected in human Huh7 cells incubated for 96 hrs by luciferase assay; assay type: functional, organism-based, Hepacivirus hominis; conditions: Huh-7, 96 h
Procedure, shortened: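 Con1 (GT-1b) luciferase reporter replicon carrying the H77 (GT-1a) NS3 protease region, either WT or with A156T or D168A introduced by megaprimer mutagenesis. Cured Huh7 cells grown in DMEM with 10% heat-inactivated FBS and 0.1 mM non-essential amino acids. Cells electroporated with replicon RNA and kept with serially diluted inhibitor.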

Hepatitis C virus [2] = assay: Antiviral activity against HCV genotype 1b harboring D168A mutant infected in human Huh7 cells incubated for 96 hrs by luciferase assay; assay type: functional, organism-based, Hepacivirus hominis; conditions: subtype 1b, Huh-7, 96 h
Procedure, shortened: (§1)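 Con1 (GT-1b) luciferase reporter replicon carrying the H77 (GT-1a) NS3 protease region, with the mutation introduced by megaprimer site-directed mutagenesis. Cured Huh7 cells were grown in DMEM with 10% heat-inactivated FBS and 0.1 mM non-essential amino acids, electroporated with replicon RNA transcripts, and kept with serially diluted inhibitor. EC50 was taken directly from the inhibition curves.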

Hepatitis C virus [3] = assay: Antiviral activity against HCV genotype 3a infected in human Huh7.5 cells incubated for 72 hrs by luciferase assay; assay type: functional, organism-based, Hepacivirus hominis; conditions: subtype 3a, Huh7.5, 72 h
Procedure, shortened: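 Huh7.5 cells stably harboring the GT-3a replicon S52/SG-Feo SHI, seeded at 8,000 cells/well. Cells lysed in 1X Passive Lysis Buffer and luciferase activity measured. EC50 taken from drug inhibition curves.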

Hepatitis C virus [4] = assay: Antiviral activity against HCV genotype 1b harboring A156T mutant infected in human Huh7 cells incubated for 96 hrs by luciferase assay; assay type: functional, organism-based, Hepacivirus hominis; conditions: subtype 1b, Huh-7, 96 h; procedure, shortened: as §1
[5] = target: T1, Hepatitis C virus serine protease, NS3/NS4A (Hepatitis C virus, UniProt A3EZI9+D2K2A8); assay: Inhibition of HCV GT-1a NS3/4a protease using Ac-DE-D(Edans)-EE-Abu-c-[COO]-AS-K(Dabcy1)-NH2 preincubated for 1 hr followed by substrate addition; assay type: protein complex, Hepatitis C virus subtype 1a
[6] = target: T1, Hepatitis C virus serine protease, NS3/NS4A; assay: Inhibition of HCV GT-3a NS3/4a protease using Ac-DE-D(Edans)-EE-Abu-c-[COO]-AS-K(Dabcy1)-NH2 preincubated for 1 hr followed by substrate addition; assay type: protein-complex assay, Hepatitis C virus subtype 3a

| Compound | EC50 (Hepatitis C virus [1]) [nM] | EC50 (Hepatitis C virus [2]) [nM] | EC50 (Hepatitis C virus [3]) [nM] | EC50 (Hepatitis C virus [4]) [nM] | Ki [5] [nM] | Ki [6] [nM] |
| --- | --- | --- | --- | --- | --- | --- |
| CC(C)(C)[C@@H]1NC(=O)O[C@@H]2CCC[C@H]2OC/C=C/C(F)(F)c2nc3ccccc3nc2O[C@@H]2C[C@@H](C(=O)N[C@]3(C(=O)NS(=O)(=O)C4(C)CC4)C[C@H]3C(F)F)N(C2)C1=O | 0.2 | 0.2 | 30 | – | – | – |
| COc1ccc2nc(C)c(O[C@@H]3C[C@H]4C(=O)N[C@]5(C(=O)NS(=O)(=O)C6(C)CC6)C[C@H]5/C=C/CCCCC[C@H](NC(=O)O[C@H](C)C(F)(F)F)C(=O)N4C3)nc2c1 | 0.5 | 2.5 | 260 | 18 | 1.1 | 122 |
| COc1ccc2nc(C)c(O[C@@H]3C[C@H]4C(=O)N[C@]5(C(=O)NS(=O)(=O)C6(C)CC6)C[C@H]5/C=C/CCCCC[C@H](NC(=O)O[C@@H]5CCC[C@H]5F)C(=O)N4C3)nc2c1 | 0.4 | 43 | – | 12 | 2.3 | 216 |
| COc1ccc2nc(O[C@@H]3C[C@H]4C(=O)N[C@]5(C(=O)NS(=O)(=O)C6(C)CC6)C[C@H]5/C=C/CCCCC[C@H](NC(=O)OC(C)(C)C)C(=O)N4C3)c(C(F)(F)F)nc2c1 | 0.9 | 4.7 | – | 12 | 5.8 | 230 |
| COc1ccc2nc(O[C@@H]3C[C@H]4C(=O)N[C@]5(C(=O)NS(=O)(=O)C6(C)CC6)C[C@H]5/C=C/CCCCC[C@H](NC(=O)OCC5(C)CC5)C(=O)N4C3)c(C(F)(F)F)nc2c1 | 5.7 | 8.3 | – | 41 | 2.9 | – |
| COc1ccc2nc(C)c(O[C@@H]3C[C@H]4C(=O)N[C@]5(C(=O)NS(=O)(=O)C6(C)CC6)C[C@H]5/C=C/CCCCC[C@H](NC(=O)OCC5(C(F)(F)F)CC5)C(=O)N4C3)nc2c1 | 0.1 | 1.4 | 330 | 5.6 | 0.9 | 230 |
| COc1ccc2nc(O[C@@H]3C[C@H]4C(=O)N[C@]5(C(=O)NS(=O)(=O)C6(C)CC6)C[C@H]5/C=C/CCCCC[C@H](NC(=O)O[C@@H](C)C5CC5)C(=O)N4C3)c(C(F)(F)F)nc2c1 | 3.3 | 18 | – | 18 | 10 | 412 |
| COc1ccc2nc(O[C@@H]3C[C@H]4C(=O)N[C@]5(C(=O)NS(=O)(=O)C6(C)CC6)C[C@H]5/C=C/CCCCC[C@H](NC(=O)O[C@H](C)C(F)(F)F)C(=O)N4C3)c(C(F)(F)F)nc2c1 | 1.6 | 7.3 | – | 30 | 2.8 | 490 |
| COc1ccc2nc(O[C@@H]3C[C@H]4C(=O)N[C@]5(C(=O)NS(=O)(=O)C6(C)CC6)C[C@H]5/C=C/CCCCC[C@H](NC(=O)OC5CCC5)C(=O)N4C3)c(C(F)(F)F)nc2c1 | 1.8 | 50 | – | 9.6 | 8.5 | 870 |
| COc1ccc2nc(O[C@@H]3C[C@H]4C(=O)N[C@]5(C(=O)NS(=O)(=O)C6(C)CC6)C[C@H]5/C=C/CCCCC[C@H](NC(=O)OC5C[C@@H]6C[C@@H]6C5)C(=O)N4C3)c(C(F)(F)F)nc2c1 (some centres not stated) | – | 2.1 | – | 70 | 0.2 | 170 |
| COc1ccc2nc(O[C@@H]3C[C@H]4C(=O)N[C@]5(C(=O)NS(=O)(=O)C6(C)CC6)C[C@H]5/C=C/CCCCC[C@H](NC(=O)OC5(C)CC5)C(=O)N4C3)c(C(F)(F)F)nc2c1 | 5.8 | 14 | – | 99 | 11 | – |
| CCC(CC)OC(=O)N[C@H]1CCCCC/C=C/[C@@H]2C[C@@]2(C(=O)NS(=O)(=O)C2(C)CC2)NC(=O)[C@@H]2C[C@@H](Oc3nc4ccc(OC)cc4nc3C(F)(F)F)CN2C1=O | 4.1 | 17 | – | 85 | 4.6 | 840 |
| CCC(C)(C)OC(=O)N[C@H]1CCCCC/C=C/[C@@H]2C[C@@]2(C(=O)NS(=O)(=O)C2(C)CC2)NC(=O)[C@@H]2C[C@@H](Oc3nc4ccc(OC)cc4nc3C(F)(F)F)CN2C1=O | 1.5 | 11 | – | 10 | 2.7 | 240 |
| COc1ccc2nc(C)c(O[C@@H]3C[C@H]4C(=O)N[C@]5(C(=O)NS(=O)(=O)C6(C)CC6)C[C@H]5/C=C/CCCCC[C@H](NC(=O)OC5(C)CCCC5)C(=O)N4C3)nc2c1 | 3.7 | 4.7 | – | 49 | 1.8 | 150 |
| COc1ccc2nc(O[C@@H]3C[C@H]4C(=O)N[C@]5(C(=O)NS(=O)(=O)C6(C)CC6)C[C@H]5/C=C/CCCCC[C@H](NC(=O)OC5(C)CCC5)C(=O)N4C3)c(C(F)(F)F)nc2c1 | 1.6 | 58 | – | 26 | 4.9 | 283 |
| COc1ccc2nc(O[C@@H]3C[C@H]4C(=O)N[C@]5(C(=O)NS(=O)(=O)C6(C)CC6)C[C@H]5/C=C/CCCCC[C@H](NC(=O)OC5(C)CCCC5)C(=O)N4C3)c(C(F)(F)F)nc2c1 | 5.8 | 16 | – | 70 | 0.9 | 161 |
| COc1ccc2nc(O[C@@H]3C[C@H]4C(=O)N[C@]5(C(=O)NS(=O)(=O)C6(C)CC6)C[C@H]5/C=C/CCCCC[C@H](NC(=O)OCC(C)(C)C)C(=O)N4C3)c(C(F)(F)F)nc2c1 | 4.9 | 14 | – | 158 | 2.9 | – |
| COc1ccc2nc(C)c(O[C@@H]3C[C@H]4C(=O)N[C@]5(C(=O)NS(=O)(=O)C6(C)CC6)C[C@H]5/C=C/CCCCC[C@H](NC(=O)OC5CCCC5)C(=O)N4C3)nc2c1 | 0.1 | 1.9 | – | – | 1.1 | 120 |
| COc1ccc2nc(C)c(O[C@@H]3C[C@H]4C(=O)N[C@]5(C(=O)NS(=O)(=O)C6(C)CC6)C[C@H]5/C=C/CCCCC[C@H](NC(=O)OC5CCCCC5)C(=O)N4C3)nc2c1 | 0.2 | 3 | – | 6.8 | 0.9 | 145 |
| COc1ccc2nc(O[C@@H]3C[C@H]4C(=O)N[C@]5(C(=O)NS(=O)(=O)C6(C)CC6)C[C@H]5/C=C/CCCCC[C@H](NC(=O)O[C@@H](C)C(F)(F)F)C(=O)N4C3)c(C(F)(F)F)nc2c1 | 5.6 | 18 | – | 75 | 7.7 | 580 |
| COc1ccc2nc(O[C@@H]3C[C@H]4C(=O)N[C@]5(C(=O)NS(=O)(=O)C6(C)CC6)C[C@H]5/C=C/CCCCC[C@H](NC(=O)O[C@@H]5CCC[C@H]5F)C(=O)N4C3)c(C(F)(F)F)nc2c1 | 0.2 | 2.3 | – | 35 | 8 | – |
| COc1ccc2nc(O[C@@H]3C[C@H]4C(=O)N[C@]5(C(=O)NS(=O)(=O)C6(C)CC6)C[C@H]5/C=C/CCCCC[C@H](NC(=O)OCC5(C(F)(F)F)CC5)C(=O)N4C3)c(C(F)(F)F)nc2c1 | 1.2 | 4.6 | – | 43 | 3.5 | – |
| COc1ccc2nc(O[C@@H]3C[C@H]4C(=O)N[C@]5(C(=O)NS(=O)(=O)C6(C)CC6)C[C@H]5/C=C/CCCCC[C@H](NC(=O)OC5CCCC5)C(=O)N4C3)c(C(F)(F)F)nc2c1 | 3.2 | 6.2 | – | 45 | 8.1 | 433 |
| COc1ccc2nc(O[C@@H]3C[C@H]4C(=O)N[C@]5(C(=O)NS(=O)(=O)C6(C)CC6)C[C@H]5/C=C/CCCCC[C@H](NC(=O)OCC5(C)CC5(F)F)C(=O)N4C3)c(C(F)(F)F)nc2c1 (some centres not stated) | 2.7 | 8.5 | – | 130 | 2.1 | 336 |
| COc1ccc2nc(C)c(O[C@@H]3C[C@H]4C(=O)N[C@]5(C(=O)NS(=O)(=O)C6(C)CC6)C[C@H]5/C=C/CCCCC[C@H](NC(=O)OCC5(C)CC5(F)F)C(=O)N4C3)nc2c1 (some centres not stated) | 0.3 | 2.1 | – | 8.3 | 3.1 | 100 |
| COc1ccc2nc(C)c(O[C@@H]3C[C@H]4C(=O)N[C@]5(C(=O)NS(=O)(=O)C6(C)CC6)C[C@H]5/C=C/CCCCC[C@H](NC(=O)OC(C)(C)C(F)(F)F)C(=O)N4C3)nc2c1 | 0.8 | – | 160 | 3.3 | 2.6 | 66 |
| COc1ccc2nc(O[C@@H]3C[C@H]4C(=O)N[C@]5(C(=O)NS(=O)(=O)C6(C)CC6)C[C@H]5/C=C/CCCCC[C@H](NC(=O)OC5CC(F)(F)C5)C(=O)N4C3)c(C(F)(F)F)nc2c1 | 3.2 | 6.9 | – | 35 | 11 | – |
| COc1ccc2nc(O[C@@H]3C[C@H]4C(=O)N[C@]5(C(=O)NS(=O)(=O)C6(C)CC6)C[C@H]5/C=C/CCCCC[C@H](NC(=O)OC5CC5)C(=O)N4C3)c(C(F)(F)F)nc2c1 | 2 | 14 | – | 36 | 14 | 522 |
| COc1ccc2nc(C)c(O[C@@H]3C[C@H]4C(=O)N[C@]5(C(=O)NS(=O)(=O)C6(C)CC6)C[C@H]5/C=C/CCCCC[C@H](NC(=O)OC5CCC5)C(=O)N4C3)nc2c1 | 0.1 | 2.7 | – | 3.4 | 0.3 | 110 |
